The text below walks through data of ChEMBL document CHEMBL1144027, “Synthesis and antimycobacterial evaluation of newer 1-cyclopropyl-1,4-dihydro-6-fluoro-7-(substituted secondary amino)-8-methoxy-5-(sub)-4-oxoquinoline-3-carboxylic acids” (Bioorg Med Chem, 2008).

Series [1] relates to Mycobacterium tuberculosis. Description: Antimycobacterial activity against Mycobacterium tuberculosis H37Rv by agar dilution method. The format is functional. An outline of the steps:
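Agar dilution MIC on Middlebrook 7H11 agar with OADC, following the NCCLS-recommended approach, run in duplicate. The MDR clinical isolate was resistant to isoniazid, rifampicin, ethambutol and ofloxacin.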

In series [2] the test system is Mycolicibacterium smegmatis. The experiment in a line: Antimycobacterial activity against Mycobacterium smegmatis MC2 by agar dilution method. Type of series: functional. An outline of the steps: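 Agar dilution in Middlebrook 7H11 agar with OADC, run along NCCLS-recommended lines; M. smegmatis ATCC 14468 (MC2); MIC determined in duplicate.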
For series [3], the system named is Mycobacterium tuberculosis. Description: Antimycobacterial activity against Mycobacterium tuberculosis ATCC 35801 infected in CD1 mouse assessed as bacterial load in spleen at 50 mg/kg, ip after 10 days. The format is functional. The following applies: route intraperitoneal. In short, it runs like this: (§1)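 Female CD-1 mice, 6 weeks old, six per group, infected IV via caudal vein with ~10⁷ viable organisms. Intraperitoneal treatment started 10 days after inoculation and ran 10 days. At 35 days post-infection, spleens and right lungs were homogenised and serially 10-fold diluted onto 7H10 agar, incubated 4 weeks at 37 °C in ambient air. CFU compared with vehicle-treated controls.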

The subject of series [4] is Mycobacterium tuberculosis. The experiment in a line: Antimycobacterial activity against Mycobacterium tuberculosis ATCC 35801 infected in CD1 mouse assessed as bacterial load in lungs at 50 mg/kg, ip after 10 days. As to conditions: route intraperitoneal. The format is functional. In short, it runs like this: as §1
In another series the test system is Vero. The experiment in a line: Cytotoxicity against african green monkey Vero cells after 72 hrs by MTT assay. The format is cell-based. The following applies: Chlorocebus sabaeus. An outline of the steps: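 Mammalian Vero cells exposed to compounds at 62.5 µg/ml for 72 h; viability read by cellular conversion of MTT to formazan (Cell Titer 96 non-radioactive proliferation assay).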

The test system of series [5] is Mus musculus. Description: Phototoxicity in Swiss albino mouse assessed as ear thickness at 140 mg/kg, po after 72 hrs of irradiation. As to conditions: in vivo. Type of series: organism-based. Set-up: dose 140 mg/kg, route oral. An outline of the steps: (§2)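 Female Swiss albino mice (~2 months, 20-25 g), fasted ≥18 h, single 140 mg/kg oral gavage dose; groups of 6 (compound, lomefloxacin HCl 140 mg/kg, 0.5% carboxymethylcellulose vehicle 10 ml/kg); UV irradiation 4 h (~18 J/cm²) right after dosing; both ears scored for erythema, oedema, thickness pre-dose, at end of irradiation, and ~24-96 h; thickness given as mean of both ears ± SEM.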

The subject of series [6] is Mus musculus. The experiment in a line: Phototoxicity in Swiss albino mouse assessed as ear thickness at 140 mg/kg, po after 24 hrs of irradiation. On the set-up: dose 140 mg/kg, route oral. As to conditions: in vivo. Type of series: organism-based. In short, it runs like this:
as §2

The target in series [7] is DNA gyrase subunit B (Mycobacterium smegmatis (strain ATCC 700084 / mc(2)155), UniProt A0QNE0). Description: Inhibition of Mycobacterium smegmatis MC2 DNA gyrase GyrB ATPase supercoiling activity. Set-up: species or system Mycolicibacterium smegmatis. In short, it runs like this: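 Gyrase purified from M. smegmatis MC2 cells; compounds in DMSO pre-incubated with enzyme, then 400 ng relaxed pUC18 added in 35 mM Tris-HCl pH 7.5, 5 mM MgCl2, 25 mM K glutamate, 2 mM spermidine, 2 mM ATP, BSA, tRNA, 5% glycerol; 30 min; heat-stopped 65 °C 15 min; agarose gel, ethidium bromide staining; ciprofloxacin 10 µg/ml and 5% DMSO controls.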
Chain of DNA gyrase subunit B (Mycobacterium smegmatis (strain ATCC 700084 / mc(2)155), UniProt A0QNE0) (A0QNE0 whole entry): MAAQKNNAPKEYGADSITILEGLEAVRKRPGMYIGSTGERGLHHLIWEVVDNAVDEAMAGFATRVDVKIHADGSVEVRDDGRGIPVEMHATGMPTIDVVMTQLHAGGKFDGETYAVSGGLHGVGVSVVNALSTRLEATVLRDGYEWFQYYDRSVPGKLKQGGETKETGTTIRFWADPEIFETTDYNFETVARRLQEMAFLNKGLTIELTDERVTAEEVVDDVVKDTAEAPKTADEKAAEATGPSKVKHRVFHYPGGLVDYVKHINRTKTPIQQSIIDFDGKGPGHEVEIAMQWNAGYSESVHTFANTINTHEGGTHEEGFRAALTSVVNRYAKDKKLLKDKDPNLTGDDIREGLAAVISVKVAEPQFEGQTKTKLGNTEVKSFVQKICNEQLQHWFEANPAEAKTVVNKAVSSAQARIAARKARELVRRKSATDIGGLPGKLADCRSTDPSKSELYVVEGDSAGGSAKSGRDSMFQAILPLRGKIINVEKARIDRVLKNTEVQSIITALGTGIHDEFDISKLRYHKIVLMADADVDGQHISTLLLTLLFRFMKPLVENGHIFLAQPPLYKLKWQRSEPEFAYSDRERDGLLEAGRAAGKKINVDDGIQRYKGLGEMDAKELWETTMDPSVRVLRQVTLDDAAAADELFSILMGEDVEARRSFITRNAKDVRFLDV

The subject of series [8] is Mus musculus. The experiment in a line: Phototoxicity in Swiss albino mouse assessed as ear thickness at 140 mg/kg, po after 96 hrs of irradiation. Type of series: organism-based. The following applies: in vivo. Set-up: dose 140 mg/kg, route oral. An outline of the steps: as §2
Series [9] concerns Mus musculus. Description: Phototoxicity in Swiss albino mouse assessed as erythema incidence at 140 mg/kg, po after 24 hrs of irradiation. Type of series: organism-based. On the set-up: dose 140 mg/kg, route oral. The following applies: in vivo. An outline of the steps: as §2
Series [10] deals with Mus musculus. Description: (§3) Phototoxicity in Swiss albino mouse assessed as erythema incidence at 140 mg/kg, po after 48 hrs of irradiation. Type of series: organism-based. Set-up: dose 140 mg/kg, route oral. As to conditions: in vivo. In short, it runs like this:
as §2

The test system of series [11] is Mus musculus. Description: Phototoxicity in Swiss albino mouse assessed as ear thickness at 140 mg/kg, po after 48 hrs of irradiation. Type of series: organism-based. On the set-up: dose 140 mg/kg, route oral. The following applies: in vivo. An outline of the steps:
as §2

For series [12], the system named is Mus musculus. The experiment in a line: Phototoxicity in Swiss albino mouse assessed as ear thickness at 140 mg/kg, po after 4 hrs of irradiation. The following applies: in vivo. On the set-up: dose 140 mg/kg, route oral. The format is organism-based. An outline of the steps: as §2
For series [13], the system named is Mus musculus. The series is described as §3. The format is organism-based. As to conditions: in vivo. Set-up: dose 140 mg/kg, route oral. In short, it runs like this:
as §2
The source holds these as a separate data set.

The test system of series [14] is Mus musculus. Description: Phototoxicity in Swiss albino mouse assessed as erythema incidence at 140 mg/kg, po after 96 hrs of irradiation. The format is organism-based. On the set-up: dose 140 mg/kg, route oral. As to conditions: in vivo. In short, it runs like this:
as §2

In series [15] the test system is Mus musculus. The experiment in a line: Phototoxicity in Swiss albino mouse assessed as erythema incidence at 140 mg/kg, po after 4 hrs of irradiation. As to conditions: in vivo. Type of series: organism-based. Set-up: dose 140 mg/kg, route oral. In short, it runs like this: as §2
A short description of series [16]: Selectivity index, ratio of IC50 for monkey Vero cells to MIC for Mycobacterium tuberculosis H37Rv. The format is functional.
Series [17] has as its system Mycobacterium tuberculosis. The experiment in a line: Antimycobacterial activity against Mycobacterium tuberculosis ATCC 35801 infected in CD1 mouse assessed as bacterial load in spleen at 25 mg/kg, ip after 10 days. The format is functional. The following applies: route intraperitoneal. An outline of the steps: as §1
The test system of series [18] is Mycobacterium tuberculosis. The experiment in a line: Antimycobacterial activity against Mycobacterium tuberculosis ATCC 35801 infected in CD1 mouse assessed as bacterial load in lungs at 25 mg/kg, ip after 10 days. Type of series: functional. As to conditions: route intraperitoneal. In short, it runs like this: as §1

Molecules are shown by their SMILES. ≈ marks a conversion by molar mass, not a printed value.

The term MIC denotes the lowest concentration that inhibits growth of the organism. The term IC50 denotes the concentration that inhibits the measured activity by half. As to `COc1c(N2CCNC(C)C2)c(F)cc2c(=O)c(C(=O)O)cn(C3CC3)c12` (configuration not stated) [GATIFLOXACIN], the MIC was 1.04 µM (≈ 0.39 µg/mL) in series [1] and 2.08 µM (≈ 0.781 µg/mL) in series [2]. The Activity is on record as 6.92 in [3] and 6.02 in [4]. For the same compound, the IC50 in the series on Vero was > 155 µM.
For `COc1c(N2CCN(C(=O)C3COc4ccccc4O3)CC2)c(F)cc2c(=O)c(C(=O)O)cn(C3CC3)c12` (configuration not stated), the MIC in series [1] and in [2] was 1.49 µM (≈ 0.78 µg/mL) throughout. In addition, the Activity in the series with Mus musculus [5] is 0.33 mm; in the series on Mus musculus [6], 0.32 mm; in the series with Mus musculus [8], 0.32 mm; in the series on Mus musculus [9] it was “Non-toxic”; in the series with Mus musculus [10], “Non-toxic”; in the series on Mus musculus [11] it was 0.33 mm. The Activity in the series with Mus musculus [12] is reported as 0.31 mm; in the series with Mus musculus [13], “Non-toxic”; in the series on Mus musculus [14] it was “Non-toxic”; with Mus musculus [15], “Non-toxic”. Also, the IC50 in series [7] was 57.3 µM; with Vero, 119 µM.
As for `COc1c(N2CCN(Cc3ccc4c(c3)OCO4)CC2)c(F)c([N+](=O)[O-])c2c(=O)c(C(=O)O)cn(C3CC3)c12`, the MIC in series [1] turned out to be 0.35 µM (≈ 0.189 µg/mL); in series [2], 1.44 µM (≈ 0.778 µg/mL). The Activity in the series on Mus musculus [5] is recorded as 0.33 mm; with Mus musculus [6] it was 0.28 mm; with Mus musculus [8], 0.31 mm; in the series with Mus musculus [9], “Non-toxic”; with Mus musculus [11], 0.3 mm; in the series with Mus musculus [12] it was 0.27 mm. Further, the Activity entry in the series on Mus musculus [15] is recorded as “Non-toxic”. In addition, in the series with Vero, the IC50 was 116 µM.
Turning to `COc1ccc(CC2C3=C(CCCC3)CCN2c2c(F)c([N+](=O)[O-])c3c(=O)c(C(=O)O)cn(C4CC4)c3c2OC)cc1` (configuration not stated), the figures for the MIC in series [1] and in series [2] were 0.16 µM (≈ 0.0924 µg/mL) and 0.68 µM (≈ 0.393 µg/mL), respectively. In addition, the Activity is given as 0.33 mm in the series on Mus musculus [5]; 0.32 mm in the series with Mus musculus [6]; 0.32 mm with Mus musculus [8]; 6.1 in series [3]; “Non-toxic” in the series on Mus musculus [9]; “Non-toxic” in the series with Mus musculus [10]. The Activity in series [4] is on record as 5.41; with Mus musculus [11] it was 0.33 mm; in the series on Mus musculus [12] it was 0.33 mm; in the series on Mus musculus [13], “Non-toxic”; with Mus musculus [14], “Non-toxic”; with Mus musculus [15], “Non-toxic”. Moreover, the half-inhibitory concentration (IC50) is 51.9 µM in series [7] and 108 µM in the series with Vero. The Selectivity index in [16] stood at 676.31.
For the compound `NNC(=O)c1ccncc1` [ISONIAZID], the MIC was found to be 0.36 µM (≈ 0.0494 µg/mL) in [1] and 45.6 µM (≈ 6.25 µg/mL) in series [2]. The Activity in [17] is 4.71; in series [18], 5.86. Besides, the IC50 with Vero was > 456 µM.
Take `CCn1cc(C(=O)O)c(=O)c2cc(F)c(N3CCNC(C)C3)c(F)c21` (configuration not stated) [LOMEFLOXACIN]: the Activity is on record as 0.64 mm in the series with Mus musculus [5]; 0.48 mm in the series with Mus musculus [6]; 0.6 mm in the series on Mus musculus [8]; “Toxic” with Mus musculus [9]; “Toxic” in the series on Mus musculus [10]; 0.53 mm in the series with Mus musculus [11]. In addition, the Activity was 0.4 mm in the series with Mus musculus [12], “Toxic” in the series with Mus musculus [13], “Toxic” with Mus musculus [14] and “Toxic” in the series with Mus musculus [15].
Regarding `COc1c(N2CCC3(CC2)OCCO3)c(F)cc2c(=O)c(C(=O)O)cn(C3CC3)c12`, the figures for the MIC in series [1] and in series [2] were 0.93 µM (≈ 0.389 µg/mL) and 1.86 µM (≈ 0.778 µg/mL), respectively. Besides, the figures for the IC50 (in [7]; with Vero) were > 119 µM and 149 µM, respectively. The values for the Activity in series [3] and in series [4] were 6.41 and 6.12, respectively.
